According to ChEMBL document CHEMBL4346667 (Eur J Med Chem, 2019):

Key:
MCF7 [1] = test: Induction of apoptosis in human MCF7 cells assessed as late apoptotic cells at 1 uM after 48 hrs by Annexin V-FITC/propidium iodide staining-based flow cytometric analysis (reference value: 2.8%); assay type: functional
Method in brief: (§1)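 Log-phase cells seeded in 6-well plates and treated after adhesion; incubated in cycles of 6 h on/6 h off up to 48 h. Collected after PBS washes and trypsin, resuspended in Ca2+-enriched binding buffer. Stained with annexin V (1 µg/mL) plus PI (0.5 µg/mL) 15 min in the dark at room temperature. 10,000 events, FL1 vs FL2. At least three repeats.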

MCF7 [2] = test: Induction of apoptosis in human MCF7 cells assessed as late apoptotic cells at 50 uM after 6 hrs by Annexin V-FITC/propidium iodide staining-based flow cytometric analysis (reference value: 4.7%); assay type: functional; method in brief: as §1

COc1cc([C@@H]2c3cc4c(cc3[C@@H](O[C@@H]3O[C@@H]5CO[C@@H](C)O[C@H]5[C@H](O)[C@H]3O)[C@H]3COC(=O)[C@H]23)OCO4)cc(OC)c1O [ETOPOSIDE]
Activity (MCF7 [1]): 6%
Activity (MCF7 [2]): 4.6%
